# Screening results as filed in PubChem.
# SR-BI DiI-HDL act: activators of SR-BI mediated DiI-HDL uptake, primary screen, ldlA[mSR-BI] CHO cells, DiI fluorescence. 3 h; 100 = double the neutral-control signal. activation, % at 12.5 µM. 0.096% of 320,000 active. AID 504775, 2011;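 active = mean replicate activation of at least 60% and every replicate at or above 60%; inconclusive = mean or all-replicate condition met, but not both; inactive = mean below 60% and not all replicates reaching 60%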;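 also: 0% = median plate neutral-control signal and 100% = twice that signal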
#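 Assay system: LDL receptor-deficient CHO ldlA cells overexpressing murine SR-BI / Medium: BSA-supplemented, HEPES-buffered Ham's F12, pH 7.4 / Probe or stimulus: DiI-labelled HDL at 10 µg/mL final / Timing: compound with DiI-HDL co-incubation, 3 h at 37 °C / Technique: bottom-read cell fluorescence after medium removal, ex 550/em 595 nm / Measure: HDL uptake via cellular fluorescence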
# C2C12 statin: suppressors of statin myotoxicity in C2C12 myotubes, primary screen, cell-based, single point, plate reader; C2C12 myotubes + simvastatin, ATP luminescence, 48 h; scaled: DMSO 0, geranylgeraniol control 100; AID 602340, 2012; 0.78% of 330,000 active; rescue of ATP level, % at 7.49 µM;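 active = mean ATP rescue above about 67%, or every replicate alone reaching that limit, limit read from the data, passing the limit was not always enough; inconclusive = no clear call, values can overlap the other calls; inactive = mean under the limit and some replicate under it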;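 also: myotubes were challenged with 10 µM simvastatin during compound exposure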
# SR-BI DiI inh: inhibitors of SR-BI mediated HDL lipid uptake, primary screen, ldlA[mSR-BI] cells, fluorescence, single point; AID 488896, 2010; Scavenger receptor class B member 1 (Mus musculus), Q61009; ldlA[mSR-BI] CHO cells, DiI-HDL uptake fluorescence, 3 h; 0.96% of 320,000 active; inhibition, % at 12.5 µM;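 active = mean replicate inhibition of at least 70% and a set share of replicates each scoring 70 or more; inconclusive = meets just one of the two criteria; inactive = fails both criteria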;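 also: 0% = median of neutral control wells and 100% = median of positive control wells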
# Target sequence (Q61009 whole entry, looked up): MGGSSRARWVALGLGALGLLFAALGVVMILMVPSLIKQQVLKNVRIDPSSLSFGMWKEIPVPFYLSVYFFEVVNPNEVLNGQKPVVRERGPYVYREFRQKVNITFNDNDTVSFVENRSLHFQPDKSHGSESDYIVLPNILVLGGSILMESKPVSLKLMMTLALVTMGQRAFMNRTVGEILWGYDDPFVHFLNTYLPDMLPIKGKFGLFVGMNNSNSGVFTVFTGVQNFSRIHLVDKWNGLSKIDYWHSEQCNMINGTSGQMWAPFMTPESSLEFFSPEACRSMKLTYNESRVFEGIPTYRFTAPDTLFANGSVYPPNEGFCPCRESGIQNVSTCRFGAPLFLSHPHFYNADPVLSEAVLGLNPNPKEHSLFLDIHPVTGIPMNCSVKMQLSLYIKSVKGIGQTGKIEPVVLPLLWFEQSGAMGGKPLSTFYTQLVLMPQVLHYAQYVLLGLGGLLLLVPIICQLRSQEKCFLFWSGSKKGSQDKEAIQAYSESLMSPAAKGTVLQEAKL
# Vif inh: HIV Vif self-association inhibitors, primary screen, imaging, HEK293T, single point; HEK293T cells, Vif self-association by quenched fluorescence, 24 h; inhibition, % at 7.49 µM; 0.35% of 340,000 active; AID 602346, 2012; in the data active = inhibition above about 50%, passing the limit was not always enough; inconclusive = no clear call, values can overlap the other calls; inactive = below about 31%
# * = called active by the depositor; u = inconclusive; x = no result shown. In the library only some 1.7% were active in any assay of this set; here they are far more common.
SMILES,SR-BI DiI-HDL act,C2C12 statin,SR-BI DiI inh,Vif inh
CSc1ccc(CCNS(=O)(=O)c2csc(C(N)=O)c2)cc1,12.8,90.5*,-12.8,-0.5
COc1cc(NC(C)=O)ccc1NC(=O)c1cc2ccccc2o1,-5.0,-7.4,5.0,7.5
C[C@H]1CN([C@@H](C)CO)C(=O)c2cccc(NS(C)(=O)=O)c2O[C@H]1CN(C)Cc1ccc(Cl)c(Cl)c1,x,30.5,x,x
S=c1[nH]c2cc3ccccc3cc2[nH]1,x,x,x,9.0
CC(C)c1ccc2c(c1)C1(NN=C(c3ccccc3)S1)C(=O)N2 (configuration not stated),-106.1,-13.7,106.2*,-2.4
Cc1ccc(Cc2cnc(NC(=O)/C(C#N)=C/c3ccc(-c4ccc([N+](=O)[O-])cc4)o3)s2)cc1,-53.4,x,53.4,89.0*
Cc1ccc(/C=C/c2nc3ccccc3s2)s1,-101.3,-11.0,101.3*,x
CC(=O)c1cccc(NC(=O)Nc2cccnc2)c1,-8.3,81.0*,8.3,x
O=C(C[C@@H]1C[C@H]2c3cc(NC(=O)CC4CC4)ccc3O[C@H]2[C@H](CO)O1)NCc1ccccc1,x,-2.7,x,x
COC(=O)CCC(=O)Nc1sc(C)c(C)c1C(N)=O,9.0,110.7*,-9.0,8.4
CCCN1C[C@H](C)[C@H](OC)CN(C)C(=O)c2ccc(NC(=O)C3CCOCC3)cc2OC[C@H]1C,x,5.7,x,x
COc1ccc(Cc2nc(C(=O)Nc3ccc(OC)cc3)cs2)cc1,9.5,122.4*,-9.5,-21.3
Cc1noc(C)c1COc1cccc(C(=O)Nc2ccccc2)c1,7.2,0.6,-7.2,u
C=CC(=O)N1C/C(=C/c2ccc(F)cc2)C(=O)/C(=C\c2ccc(F)cc2)C1,-8.1,16.9,8.1,143.2*
COc1cccc(NC(=O)N2C[C@H](O)COC[C@H]3O[C@@H](CC(=O)NC4CCCC4)CC[C@@H]32)c1,x,3.4,x,x
O=C(C[C@@H]1C=C[C@H](NS(=O)(=O)c2ccc(F)cc2)[C@H](CO)O1)NC1CCC1,x,-3.2,x,x
CCN(CC)S(=O)(=O)c1cccc(C(=O)N/N=C/c2c(C)nn(-c3ccccc3)c2Cl)c1,-72.7,x,72.7*,x
C[C@@H]1CN([C@H](C)CO)C(=O)Cc2cc(NS(C)(=O)=O)ccc2O[C@@H]1CN(C)Cc1ccc(-c2ccccc2)cc1,x,94.8*,x,x
CC(C)NC(=O)Nc1cccc2c1O[C@@H](CN(C)Cc1ccncc1)[C@@H](C)CN([C@H](C)CO)C2=O,x,0.1,x,x
CCOc1ccc(-c2c(C(=O)N/N=C/c3sccc3C)nnn2-c2nonc2N)cc1,-86.6,9.1,86.6*,-5.9
O=C(C[C@H]1C[C@H]2c3cc(NS(=O)(=O)c4ccc(F)cc4)ccc3O[C@H]2[C@@H](CO)O1)NCc1ccccn1,x,-3.0,x,x
COc1ccccc1Nc1nc(-c2ccc3c(c2)NC(=O)CO3)cs1,-77.8,-67.0,77.8*,-1.0
CN1C(=O)c2cc(NC(=O)c3ccc(F)c(F)c3)ccc2OC[C@H]2O[C@@H](CC(=O)Nc3ccc4c(c3)COC4)CC[C@@H]21,x,101.5*,x,x
CCCS(=O)(=O)NCc1cn2cccc(C)c2n1,31.6,4.2,-31.6,8.6
O=C(Nc1cccc(NC(=O)c2cc([N+](=O)[O-])ccc2Cl)n1)c1cc([N+](=O)[O-])ccc1Cl,-63.0,x,63.0,58.3*
SMILES,SR-BI DiI-HDL act,C2C12 statin,SR-BI DiI inh,Vif inh
COc1ccc(-c2oc(=O)c3cc(OC)c(OC)cc3c2C#CCCCO)cc1,-78.2,-5.2,78.2*,23.7
Cc1ccc(S(=O)(=O)Nc2ccc3c(c2)CC(=O)N([C@@H](C)CO)C[C@@H](C)[C@H](CN(C)Cc2ccc(Cl)c(Cl)c2)O3)cc1,x,73.9*,x,x
CC(C)(C)OC(=O)N1CCC(c2c(C(=O)NCC3CCN(C4CCCC4)C3)cnn2-c2ccc(F)cc2)CC1 (configuration not stated),15.8,-10.1,-15.8,60.2*
C[C@H]1CN([C@@H](C)CO)C(=O)Cc2cc(NC(=O)Nc3ccccc3)ccc2O[C@H]1CN(C)Cc1ccc(C(F)(F)F)cc1,x,-26.0,x,x
Cc1ccc(COc2ccc(/C=N/NC(=O)c3nnn(-c4nonc4N)c3COc3ccc(F)cc3)cc2)cc1,-71.0,x,71.0*,0.5
C[C@@H]1CN([C@@H](C)CO)C(=O)c2cc(NC(=O)c3ccncc3)ccc2O[C@@H](C)CCCCO[C@H]1CN(C)Cc1ccc(C(F)(F)F)cc1,x,115.7*,x,x
NC(=O)c1cccc(-c2ccnc3c2CC(C(=O)NCc2ccco2)O3)c1 (configuration not stated),x,3.4,x,-2.5
O=C(Cc1ccccc1)N1C[C@H]2[C@@H](c3ccccc31)[C@@H](CO)N2C(=O)c1cccc(F)c1,x,2.3,x,x
C[C@@H]1CN([C@H](C)CO)C(=O)c2cc(C3=CCCC3)cnc2O[C@H]1CN(C)C(=O)c1cccnc1,x,23.5,x,x
CCCN(C)C[C@H]1Oc2ncc(-c3ccccc3F)cc2C(=O)N([C@@H](C)CO)C[C@@H]1C,x,7.0,x,x
O=C(N/N=C/c1cc(Br)ccc1O)c1ccncc1,-120.3,15.4,120.3*,-5.3
COCC(=O)N1[C@H](C(=O)N2CCCCC2)[C@@H](CO)[C@@H]2Cn3c(ccc(C4=CCCCC4)c3=O)[C@@H]21,x,-31.7,x,x
CCOc1ccccc1Nc1ncnc2ccccc12,-20.1,85.9*,20.1,-4.0
Cc1ccc(NC(=O)COC(=O)c2ccc3c(c2)OCCO3)cc1S(=O)(=O)N1CCOCC1,1.5,x,-1.5,-1.7
CCOC(=O)c1csc(NC(=O)c2cc(OC)c(OC)c(OC)c2)n1,-77.2,10.1,77.2*,-18.8
C[C@@H]1CN([C@H](C)CO)C(=O)c2cc(N(C)C)ccc2O[C@@H](C)CCCCO[C@H]1CN(C)C(=O)Nc1cccc2ccccc12,x,33.8,x,x
C[C@H](CO)N1C[C@H](C)[C@H](CN(C)S(=O)(=O)c2ccc(F)cc2)Oc2c(NC(=O)Nc3ccc4c(c3)OCO4)cccc2C1=O,x,-34.3,x,x
O=C(NC(=O)N1CCN(c2ccccc2F)CC1)c1ccccc1,-19.7,-2.7,19.7,88.5*
COc1ccccc1NC(=O)c1ccc(Br)o1,-1.4,7.0,1.4,-0.8
CCn1nc(C)c(/C=N/NC(=O)Cn2nnc(N)n2)c1C,13.5,x,-13.5,59.1*
COc1cc(-c2cc(=O)c3c(O)c(OC)c(OC)cc3o2)cc(OC)c1O,-21.9,-11.5,21.9,89.0*
Cc1ccc(-c2ccc(/C=N/NC(N)=S)o2)cc1,-95.6,x,95.6*,0.4
Cc1noc(C)c1S(=O)(=O)Nc1ccc2c(c1)C(=O)N([C@H](C)CO)C[C@H](C)[C@H](CN(C)Cc1ccc3c(c1)OCO3)O2,x,38.6,x,x
C[C@@H]1CN([C@@H](C)CO)C(=O)Cc2cc(NS(C)(=O)=O)ccc2O[C@@H]1CN(C)C(=O)Nc1cccc2ccccc12,x,18.4,x,x
